Source: PubChem BioAssay AID2529 (Broad Institute, 2010)
Activity calls are given as the source filed them.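 The calls were made as follows: active = inhibition at 30 µM, averaged over replicates, above 50% in every run; inconclusive = inhibition above 50% in some runs but not others; inactive = inhibition at most 50% in every run.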

Test system: human washed platelets, PMA-induced P-selectin, flow cytometry
Test: inhibitors of PMA-stimulated platelet P-selectin exposure, confirmation, selectivity assay, cell-based, fluorescence, flow cytometry, platelets (AID 2529)
Details: at 30 µM, stronger effect = higher value
Summary of the method: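 Signal: flow cytometry, PE anti-P-selectin / Test system: platelets stained for surface P-selectin / Doses: 30 µM single dose / Schedule: compound pre-treatment 20 min, PMA stimulation 15 min, antibody labeling 20 min / Probe or stimulus: Phorbol myristate acetate (PMA) stimulus, 5 nM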

SMILES	inhibition	inhibition (measured here: second run average inhibition)
O=C(Nc1cccc(NC(=O)c2ccccc2Cl)c1)c1ccco1	17% (inactive)	8%
CCCC(=O)Nc1cccc(NC(=O)c2ccccc2Br)c1	13% (inactive)	
